Laboratory results published in ChEMBL document CHEMBL1134645, “Discovery of small-molecule inhibitors of Bcl-2 through structure-based computer screening” (J Med Chem, 2001).

biological target: T1, Apoptosis regulator Bcl-2 (Homo sapiens, UniProt P10415); experiment: Inhibitory activity against Bcl-2 using bromide assay
Outline: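 HL-60 cells in RPMI 1640 with 10% FBS at 37 °C and 5% CO2 were plated at 2000–4000 cells/well, with various compound concentrations added at the start. After 4 days, MTT was added for 4 h at 37 °C. Formazan was solubilized in 2-propanol and absorbance read. IC50 is for inhibition of cell growth.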

T1 sequence (P10415 whole entry): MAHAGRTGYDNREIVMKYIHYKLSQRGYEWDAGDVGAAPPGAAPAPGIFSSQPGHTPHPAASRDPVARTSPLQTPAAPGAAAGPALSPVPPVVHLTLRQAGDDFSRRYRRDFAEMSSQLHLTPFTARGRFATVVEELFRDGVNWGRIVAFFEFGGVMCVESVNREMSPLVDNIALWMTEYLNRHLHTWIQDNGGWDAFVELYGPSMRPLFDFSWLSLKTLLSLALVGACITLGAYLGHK

SMILES	IC50 [µM]
COc1ccc2c(c1)CCc1cc(OC)ccc1/[N+]([O-])=[N+]\2[O-]	4

biological target: T1, Apoptosis regulator Bcl-2; experiment: In vitro inhibitory activity against Bak-Bh3 peptide binding to the Bcl-2
Outline: (§1)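 FP competition assay with recombinant GST-fused Bcl-2 (46 kDa), final 270 nM, and a fluorescein-labelled 16-mer Bak BH3 peptide tracer, final 290 nM, in 1X PBS. Compound added with final DMSO below 1%, incubated 10 min at room temperature, and polarization read at ex 485/em 535 nm. Screening was at 100 μM. IC50 came from 6–7-point serial dilutions from 100 μM, in triplicate.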

SMILES	IC50 [µM]
O=C1c2cc(Br)ccc2-c2ccc3c4ccc5c6c(ccc(c7ccc1c2c73)c64)C(=O)c1cc(Br)ccc1-5	7.7

biological target: T1, Apoptosis regulator Bcl-2; experiment: In vitro inhibitory activity against Bak-Bh3 peptide binding to the Bcl-2 using human myeloid leukemia cell line HL-60
Outline: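 Fluorescence polarization competition with 46 kDa recombinant GST-fused Bcl-2 (270 nM final) and 16-mer fluorescein-labelled Bak BH3 tracer (290 nM final) in PBS, preincubated 20 min at room temperature. Compound added (DMSO <1%), read after 10 min at room temperature, ex 485/em 535 nm. IC50 from 6–7 point serial dilutions in triplicate starting at 100 μM.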

SMILES	IC50 [µM]
O=c1c2ccc(S(=O)(=O)c3ccc4c(=O)n5c6ccccc6nc5c5cccc3c45)c3cccc(c32)c2nc3ccccc3n12	14
COc1ccc2c(c1)C(=O)C1C=C([N+]#N)C=CC1N2 (stereo not drawn)	10.4
N=C(N)c1ccc(/N=N/c2c(O)ccc3c2[nH]c2ccccc23)cc1	5.8
Brc1cccc[n+]1-c1ccc2cc(-[n+]3ccccc3Br)ccc2c1	11.7
COc1ccc2c(c1)CCc1cc(OC)ccc1/[N+]([O-])=[N+]\2[O-]	10.4

biological target: T1, Apoptosis regulator Bcl-2; experiment: Inhibitory activity against Bcl-2; outline: as §1

SMILES	Ki [nM]	IC50 [µM]
CC(C)C(C(=O)O)N1C(=O)/C(=C/c2ccc(Br)cc2)SC1=S (stereo not drawn)	2400	
Cc1cc(Cl)cc(C(=O)Nc2cc(S(=O)(=O)c3ccc(Cl)cc3)ccc2Cl)c1O		3.3
CCOC(=O)C(C#N)C1c2cc(Br)ccc2OC(N)C1C(=O)OCC (stereo not drawn)		9
CCCC[C@H]1C(=O)O[C@H](C)[C@H](NC(=O)c2cccc(NC=O)c2O)C(=O)O[C@@H](C)[C@@H]1OC(=O)CC(C)C [ANTIMYCIN A3]		2

biological target: T1, Apoptosis regulator Bcl-2; experiment: In vitro inhibition of Bak-Bh3 peptide binding to the Bcl-2 using human myeloid leukemia cell line HL-60; Inactive

SMILES	IC50
NCC(=O)c1ccc2cc(Br)c3ccccc3c2c1	Not Active
Cn1c(=O)c2nc(-[n+]3ccc(-c4ccccc4)cc3)[nH]c2n(C)c1=O	Not Active
c1cc[n+]2cc3ccc4c[n+]5ccccc5cc4c3cc2c1	Not Active
CN(C)CCNCCCNc1c2ccccc2nc2cccc([N+](=O)[O-])c12	Not Active
O=C1NC(=O)c2ccc3c4ccc5c6c(ccc(c7ccc1c2c73)c64)C(=O)N(c1ccccc1)C5=O	Not Active
CN1COc2ccc3ccc4c(c3c2C1)CN(C)CO4	Not Active
Cc1cc(-c2ccccc2)[nH]c2nc3ccccc3[n+]1-2	Not Active
COc1ccc2c(c1)c[n+](C)c1c3cc(OC)c(OC)cc3ccc21	Not Active
COc1cc2ccc3c4cc5c(cc4c[n+](C)c3c2cc1OC)OCO5	Not Active
C[n+]1cc2c3cc4c(cc3ccc2c2ccc3c(c21)OCO3)OCO4	Not Active
COc1cc2cc[n+]3c4ccc([N+](=O)[O-])cc4ccc3c2cc1OC.[Cl-]	Not Active
O=C1c2ccccc2-c2ccc3c4ccc5c6c(ccc(c7ccc1c2c73)c64)C(=O)c1ccccc1-5	Not Active
COc1cc2ccc3c[n+]4ccccc4cc3c2cc1OC	Not Active
c1cc[n+]2c(c1)-c1cccc[n+]1CCC2	Not Active
O=C1c2cc([N+](=O)[O-])ccc2-c2ccc3c4ccc5c6c(ccc(c7ccc1c2c73)c64)C(=O)c1cc([N+](=O)[O-])ccc1-5	Not Active
Nc1nc(N)c2c(n1)[n+]([O-])c1ccccc1[n+]2[O-]	Not Active
O=c1c2ccccc2c2nc3ccc4c(=O)c5ccccc5c5nc6ccc1c2c6c3c45	Not Active
O=C1c2ccccc2-c2cc(O)c3c4c(O)cc5c6c(ccc(c7ccc1c2c73)c64)C(=O)c1ccccc1-5	Not Active
[O-][n+]1c2c([n+]([O-])c3c4ccccc4ccc31)-c1cccc3cccc-2c13	Not Active
O=C(CSc1ccccn1)c1sc2cccc[n+]2c1O	Not Active
CS1(C)=NC(=O)C2=C(N=1)c1ccccc1S2(=O)=O	Not Active
Cc1cc2c(cc1C)[n+]([O-])c(-c1nc3ccccc3s1)c(N)[n+]2[O-]	Not Active
O=C1c2ccc[n+]3c2-c2c1ccc[n+]2CC3	Not Active
OC1C[n+]2cc3ccccn3c2-c2cccc[n+]21 (stereo not drawn)	Not Active
O=C1c2ccccc2C(=O)c2c1ccc1nc3c(ccc4c(O)c5ccccc5c(O)c43)nc21	Not Active
CN1C(=O)c2ccc3c4ccc5c(=O)n6c7ccccc7nc6c6ccc(c7ccc(c2c37)C1=O)c4c56	Not Active
O=C(CSc1nc2ccccc2s1)c1sc2sc3ccccc3[n+]2c1O	Not Active
